Test results published in ChEMBL document CHEMBL3400034, “Design, synthesis and biological evaluation of di-substituted noscapine analogs as potent and microtubule-targeted anticancer agents” (Bioorg Med Chem Lett, 2015).
Active and inactive are the calls of the source. No cut-off for these calls is given here.

Key:
MDA-MB-231 [1] = test: Induction of cell cycle arrest in human MDA-MB-231 cells assessed as accumulation at G2/M phase at 25 uM after 12 to 48 hrs by propidium iodide staining based FACS method; format: functional
Procedure, shortened: (§1)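 MDA-MB-231 cells treated for 0–48 h, with samples at several time points. Concentration was 10 µM for some analogs and 25 µM for others. DNA stained with propidium iodide and analysed by flow cytometry. 2N DNA scored as G1, 4N as G2/M, below 2N as sub-G1 (apoptotic index).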

MDA-MB-231 [2] = test: Induction of apoptosis in human MDA-MB-231 cells assessed as accumulation at subG1 phase at 25 uM after 12 to 48 hrs by propidium iodide staining based FACS method; format: functional, cell-based; procedure, shortened: as §1
[3] = Cytotoxicity activity against human PC3 cells after 48 hrs by MTT assay; format: functional, cell-based; settings: PC-3, 48 h
Procedure, shortened: (§2)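 Cells exposed for 48 h to increasing gradient concentrations. Proliferation read by MTT assay as percentage cell survival. IC50 is the drug concentration giving 50% inhibition of proliferation.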

MDA-MB-231 [4] = test: Induction of apoptosis in human MDA-MB-231 cells assessed as increase in caspase-3/7 activity by measuring Z-DEVD-aminoluciferin cleavage at 25 uM after 24 hrs by luminescence plate reader based method; format: functional, cell-based
Procedure, shortened: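 Lysates from treated and control cells assayed for caspase-3/7 activity. Read-out was luminescence from cleavage of Z-DEVD-aminoluciferin, expressed relative to control.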

MDA-MB-231 [5] = test: Cytotoxicity activity against human MDA-MB-231 cells after 48 hrs by MTT assay; format: functional, cell-based; settings: MDA-MB-231, 48 h; procedure, shortened: as §2
MDA-MB-231 [6] = test: Induction of apoptosis in human MDA-MB-231 cells assessed as increase in cleaved PARP protein level at 25 uM after 24 hrs by immunoblot method; format: functional, cell-based
Procedure, shortened: (§3)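 Lysates from treated and control cells run on immunoblots. Probed for survivin and cleaved PARP, with β-actin as loading control.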

Tubulin (Bos taurus) [7] = molecular target: T1, Tubulin (Bos taurus) (UniProt Q6B856+Q862L2+Q862F3); test: Inhibition of bovine brain tubulin polymerization incubated for 10 to 30 mins by spectrophotometry based light scattering assay
Procedure, shortened: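 Polymerisation of 12 µM tubulin followed by turbidity (light scattering) at 350 nm. Compound range 0–25 µM, over 30 min. Reported as relative absorbance.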

MDA-MB-231 [8] = test: Induction of apoptosis in human MDA-MB-231 cells assessed as reduction in survivin protein expression at 25 uM after 24 hrs by immunoblot method; format: functional, cell-based; procedure, shortened: as §3
Tubulin = Tubulin (Bos taurus, UniProt Q6B856+Q862L2+Q862F3); test: (§4) Binding affinity to bovine brain tubulin assessed as reduction in tubulin intrinsic tryptophan fluorescence intensity incubated for 45 mins by spectrophotometry based fluorescence titration assay
Procedure, shortened: (§5)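 Tubulin binding measured as quenching of intrinsic tryptophan fluorescence across increasing compound concentrations. KD derived from double reciprocal plots. Mean ± S.D. of three independent experiments, each performed in triplicate.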

Tubulin (Bos taurus) [9] = molecular target: T1, Tubulin (Bos taurus); test: as §4; procedure, shortened: as §5
MDA-MB-231 [10] = test: Induction of cell death in human MDA-MB-231 cells at 25 uM after 48 hrs by propidium iodide staining based FACS method; format: functional; procedure, shortened: as §1
MDA-MB-231 [11] = test: Induction of apoptosis in human MDA-MB-231 cells assessed as reduction in survivin protein expression at 10 uM after 24 hrs by immunoblot method; format: functional, cell-based
Procedure, shortened: (§6)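 Protein lysates from treated and control MDA-MB-231 cells analysed by immunoblot, probed for survivin and cleaved PARP, with β-actin as loading control.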

MDA-MB-231 [12] = test: Induction of apoptosis in human MDA-MB-231 cells assessed as accumulation at subG1 phase at 10 uM after 12 to 48 hrs by propidium iodide staining based FACS method; format: functional, cell-based
Procedure, shortened: (§7)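 MDA-MB-231 cells treated for 0–48 h (compounds at 10 µM or 25 µM depending on analog); DNA stained with propidium iodide and cell cycle profiles read by flow cytometry; G2/M (4N DNA) and sub-G1 (apoptotic index) populations quantified at each time point.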

MDA-MB-231 [13] = test: Induction of apoptosis in human MDA-MB-231 cells assessed as increase in caspase-3/7 activity by measuring Z-DEVD-aminoluciferin cleavage at 10 uM after 24 hrs by luminescence plate reader based method; format: functional, cell-based
Procedure, shortened: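 Lysates from treated and control MDA-MB-231 cells assayed for caspase-3/7 activity by luminescence from cleavage of Z-DEVD-aminoluciferin substrate; activity expressed relative to untreated control.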

MDA-MB-231 [14] = test: Induction of apoptosis in human MDA-MB-231 cells assessed as increase in cleaved PARP protein level at 10 uM after 24 hrs by immunoblot method; format: functional, cell-based; procedure, shortened: as §6
Tubulin (Bos taurus) [15] = molecular target: T1, Tubulin (Bos taurus); test: Inhibition of bovine brain tubulin polymerization at 25 uM incubated for 10 to 30 mins by spectrophotometry based light scattering assay
Procedure, shortened: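 Assembly of 12 µM tubulin followed by turbidity (light scattering) at 350 nm over 30 min with compound at 0–25 µM; relative absorbance compared with control.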

MDA-MB-231 [16] = test: Induction of cell cycle arrest in human MDA-MB-231 cells assessed as accumulation at G2/M phase at 10 uM after 12 to 48 hrs by propidium iodide staining based FACS method; format: functional; procedure, shortened: as §7
MDA-MB-231 [17] = test: Induction of cell death in human MDA-MB-231 cells at 10 uM after 48 hrs by propidium iodide staining based FACS method; format: functional; procedure, shortened: as §1

| SMILES | Activity (MDA-MB-231 [1]) [%] | Activity (MDA-MB-231 [2]) | IC50 [3] [µM] | Activity (MDA-MB-231 [4]) | IC50 (MDA-MB-231 [5]) [µM] | Activity (MDA-MB-231 [6]) | inhibition (Tubulin (Bos taurus) [7]) | Activity (MDA-MB-231 [8]) | Kd (Tubulin) [µM] | Activity (Tubulin (Bos taurus) [9]) | Activity (MDA-MB-231 [10]) [%] | Activity (MDA-MB-231 [11]) | Activity (MDA-MB-231 [12]) | Activity (MDA-MB-231 [13]) | Activity (MDA-MB-231 [14]) | inhibition (Tubulin (Bos taurus) [15]) | Activity (MDA-MB-231 [16]) [%] | Activity (MDA-MB-231 [17]) [%] |
| --- | --- | --- | --- | --- | --- | --- | --- | --- | --- | --- | --- | --- | --- | --- | --- | --- | --- | --- |
| COc1ccc2c(c1OC(=O)NCc1ccccc1)C(=O)O[C@@H]2[C@H]1c2c(c(Br)c3c(c2OC)OCO3)CCN1C | 15 | Active | 49.4 | Active | 20 | Active | Dose-dependent effect | Active | 21 | Dose-dependent effect | 80 | – | – | – | – | – | – | – |
| CCNC(=O)Oc1c(OC)ccc2c1C(=O)O[C@@H]2[C@H]1c2c(c(Br)c3c(c2OC)OCO3)CCN1C | 15 | Active | 22 | Active | 3.9 | Active | Dose-dependent effect | Active | 26 | Dose-dependent effect | 80 | – | – | – | – | – | – | – |
| COc1ccc2c(c1O)C(=O)O[C@@H]2[C@H]1c2c(c(Br)c3c(c2OC)OCO3)CCN1C | – | – | 5.6 | – | 2.2 | – | Dose-dependent effect | – | 55 | Dose-dependent effect | – | inactive | Active | Active | Active | Active | 15 | – |
| COc1ccc2c(c1OC(C)=O)C(=O)O[C@@H]2[C@H]1c2c(c(Br)c3c(c2OC)OCO3)CCN1C | – | – | 48.9 | – | 2.5 | – | Dose-dependent effect | – | 44 | Dose-dependent effect | – | inactive | Active | Active | Active | – | 15 | 80 |
